Test results as given in ChEMBL document CHEMBL4699564, “Hit-to-lead optimization and discovery of a potent, and orally bioavailable G protein coupled receptor kinase 2 (GRK2) inhibitor” (Bioorg Med Chem Lett, 2020).

How the values were obtained:
[1] = target: T1, G protein-coupled receptor kinase 5 (Homo sapiens, UniProt P34947); assay: Binding affinity to GRK5 (unknown origin) by Thermofluor thermal shift assay
Rhodopsin kinase GRK1 [2] = target: T2, Rhodopsin kinase GRK1 (Homo sapiens, UniProt Q15835); assay: Binding affinity to GRK1 (unknown origin) by Thermofluor thermal shift assay
T2 sequence (Q15835 whole entry): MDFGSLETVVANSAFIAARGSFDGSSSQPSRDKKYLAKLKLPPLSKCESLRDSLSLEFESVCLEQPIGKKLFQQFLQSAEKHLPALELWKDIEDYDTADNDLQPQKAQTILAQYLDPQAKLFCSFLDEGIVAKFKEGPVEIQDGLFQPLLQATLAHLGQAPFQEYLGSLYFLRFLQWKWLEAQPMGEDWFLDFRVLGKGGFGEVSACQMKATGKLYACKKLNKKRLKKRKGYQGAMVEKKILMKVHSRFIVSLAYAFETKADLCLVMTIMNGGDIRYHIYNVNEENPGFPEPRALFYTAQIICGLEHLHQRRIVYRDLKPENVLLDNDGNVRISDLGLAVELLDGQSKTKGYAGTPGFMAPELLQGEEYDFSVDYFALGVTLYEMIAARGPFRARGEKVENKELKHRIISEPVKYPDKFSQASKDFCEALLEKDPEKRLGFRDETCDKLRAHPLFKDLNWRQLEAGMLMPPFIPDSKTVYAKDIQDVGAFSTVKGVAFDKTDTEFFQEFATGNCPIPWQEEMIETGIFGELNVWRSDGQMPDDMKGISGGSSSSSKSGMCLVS

[3] = target: G protein-coupled receptor kinase 6 (Homo sapiens, UniProt P43250); assay: Inhibition of human GRK6
Sequence of G protein-coupled receptor kinase 6 (P43250 whole entry): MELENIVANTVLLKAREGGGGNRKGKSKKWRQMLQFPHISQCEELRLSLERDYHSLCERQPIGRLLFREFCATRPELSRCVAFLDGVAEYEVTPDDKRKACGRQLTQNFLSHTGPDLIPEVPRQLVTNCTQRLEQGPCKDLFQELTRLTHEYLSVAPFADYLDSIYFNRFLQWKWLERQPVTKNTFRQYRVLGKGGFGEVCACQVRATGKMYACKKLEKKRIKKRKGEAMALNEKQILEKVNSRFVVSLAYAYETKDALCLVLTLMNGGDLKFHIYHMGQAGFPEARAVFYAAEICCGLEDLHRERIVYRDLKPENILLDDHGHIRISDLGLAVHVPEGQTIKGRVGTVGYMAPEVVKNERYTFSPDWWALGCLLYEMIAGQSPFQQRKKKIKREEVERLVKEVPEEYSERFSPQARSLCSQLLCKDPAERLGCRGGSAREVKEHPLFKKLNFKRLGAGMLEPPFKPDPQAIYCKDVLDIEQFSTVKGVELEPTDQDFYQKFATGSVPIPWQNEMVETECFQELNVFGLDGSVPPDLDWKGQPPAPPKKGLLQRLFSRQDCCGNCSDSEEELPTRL

[4] = target: RAC-alpha serine/threonine-protein kinase (Homo sapiens, UniProt P31749); assay: Inhibition of human PKBalpha
Sequence of RAC-alpha serine/threonine-protein kinase (P31749 whole entry): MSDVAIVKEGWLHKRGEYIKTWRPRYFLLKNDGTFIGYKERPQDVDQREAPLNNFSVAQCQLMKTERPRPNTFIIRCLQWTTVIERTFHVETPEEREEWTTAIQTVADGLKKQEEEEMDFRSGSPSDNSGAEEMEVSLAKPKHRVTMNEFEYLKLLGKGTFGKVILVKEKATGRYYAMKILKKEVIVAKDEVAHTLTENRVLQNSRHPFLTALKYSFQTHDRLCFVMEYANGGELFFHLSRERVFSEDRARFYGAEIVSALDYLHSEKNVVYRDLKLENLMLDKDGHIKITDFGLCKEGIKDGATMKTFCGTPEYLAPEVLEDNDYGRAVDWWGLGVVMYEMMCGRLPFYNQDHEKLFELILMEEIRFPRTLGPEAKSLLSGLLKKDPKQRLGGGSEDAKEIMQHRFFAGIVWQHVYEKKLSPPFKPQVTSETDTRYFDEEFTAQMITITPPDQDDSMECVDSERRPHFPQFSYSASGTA

[5] = Inhibition of protein kinase A (unknown origin); design: species or system Homo sapiens
[6] = Apparent permeability across apical to basal side in MDCK-MDR1 cells; format: ADME, cell-based, Canis lupus familiaris; conditions: dog
Rhodopsin kinase GRK7 = target: T3, Rhodopsin kinase GRK7 (Homo sapiens, UniProt Q8WTQ7); assay: Inhibition of human GRK7
T3 sequence (Q8WTQ7 whole entry): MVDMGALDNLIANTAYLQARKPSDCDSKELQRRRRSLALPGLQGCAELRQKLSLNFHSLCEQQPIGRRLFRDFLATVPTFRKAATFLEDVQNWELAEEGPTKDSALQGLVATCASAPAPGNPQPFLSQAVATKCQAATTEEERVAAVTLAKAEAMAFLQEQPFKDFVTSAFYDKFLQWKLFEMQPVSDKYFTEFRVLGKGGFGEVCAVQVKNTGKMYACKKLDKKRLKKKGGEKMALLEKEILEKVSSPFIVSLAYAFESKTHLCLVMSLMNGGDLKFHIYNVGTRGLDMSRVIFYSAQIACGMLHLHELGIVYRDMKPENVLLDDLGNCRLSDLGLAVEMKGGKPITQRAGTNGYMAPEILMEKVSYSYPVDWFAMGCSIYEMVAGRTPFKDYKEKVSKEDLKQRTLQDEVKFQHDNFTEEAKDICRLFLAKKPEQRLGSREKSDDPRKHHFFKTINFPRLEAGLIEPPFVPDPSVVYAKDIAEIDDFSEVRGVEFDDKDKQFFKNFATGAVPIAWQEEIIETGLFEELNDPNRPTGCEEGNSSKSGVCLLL

[7] = target: Protein kinase C beta type (Homo sapiens, UniProt P05771); assay: Inhibition of human PKCbeta1
Sequence of Protein kinase C beta type (P05771 whole entry): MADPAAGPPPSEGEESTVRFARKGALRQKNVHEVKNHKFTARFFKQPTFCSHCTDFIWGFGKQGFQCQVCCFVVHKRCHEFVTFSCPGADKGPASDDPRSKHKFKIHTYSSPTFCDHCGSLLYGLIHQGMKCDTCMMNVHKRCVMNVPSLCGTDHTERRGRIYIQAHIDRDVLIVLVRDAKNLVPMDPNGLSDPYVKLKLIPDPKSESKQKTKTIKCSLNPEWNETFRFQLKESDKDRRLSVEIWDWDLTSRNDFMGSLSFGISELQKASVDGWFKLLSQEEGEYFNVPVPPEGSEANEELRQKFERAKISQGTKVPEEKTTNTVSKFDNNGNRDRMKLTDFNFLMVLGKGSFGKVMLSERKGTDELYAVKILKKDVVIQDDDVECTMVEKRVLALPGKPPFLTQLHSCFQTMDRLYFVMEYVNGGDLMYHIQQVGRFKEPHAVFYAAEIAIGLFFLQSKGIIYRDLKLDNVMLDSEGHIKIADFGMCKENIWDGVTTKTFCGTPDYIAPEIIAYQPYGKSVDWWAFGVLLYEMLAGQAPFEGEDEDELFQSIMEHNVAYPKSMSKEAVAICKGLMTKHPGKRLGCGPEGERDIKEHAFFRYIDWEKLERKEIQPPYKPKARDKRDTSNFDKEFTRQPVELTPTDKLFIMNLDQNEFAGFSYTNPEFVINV

[8] = target: Protein kinase C alpha type (Homo sapiens, UniProt P17252); assay: Inhibition of human PKCalpha
[9] = target: Calcium/calmodulin-dependent protein kinase type II subunit beta (Homo sapiens, UniProt Q13554); assay: Inhibition of human CaMK2beta
Sequence of Calcium/calmodulin-dependent protein kinase type II subunit beta (Q13554 whole entry): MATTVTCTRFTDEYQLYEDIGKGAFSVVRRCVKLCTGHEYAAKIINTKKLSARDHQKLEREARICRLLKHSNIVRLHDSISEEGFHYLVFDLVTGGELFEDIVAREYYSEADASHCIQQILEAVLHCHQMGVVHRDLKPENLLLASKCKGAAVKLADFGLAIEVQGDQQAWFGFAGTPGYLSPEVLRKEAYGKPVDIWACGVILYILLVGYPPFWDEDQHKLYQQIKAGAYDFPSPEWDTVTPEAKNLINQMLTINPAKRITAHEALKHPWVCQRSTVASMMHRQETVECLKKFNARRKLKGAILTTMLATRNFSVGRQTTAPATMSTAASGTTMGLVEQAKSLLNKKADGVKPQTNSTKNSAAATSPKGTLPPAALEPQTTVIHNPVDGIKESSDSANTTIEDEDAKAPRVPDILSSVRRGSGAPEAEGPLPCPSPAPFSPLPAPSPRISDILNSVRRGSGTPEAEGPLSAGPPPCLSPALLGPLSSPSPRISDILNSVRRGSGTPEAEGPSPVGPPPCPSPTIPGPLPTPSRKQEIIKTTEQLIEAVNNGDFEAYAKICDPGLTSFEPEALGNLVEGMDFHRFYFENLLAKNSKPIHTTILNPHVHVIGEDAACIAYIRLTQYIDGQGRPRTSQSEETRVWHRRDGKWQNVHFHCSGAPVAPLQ

[10] = target: T1, G protein-coupled receptor kinase 5; assay: Inhibition of human GRK5
Rhodopsin kinase GRK1 [11] = target: T2, Rhodopsin kinase GRK1; assay: Inhibition of human GRK1
Aurora kinase A = target: T4, Aurora kinase A (Homo sapiens, UniProt O14965); assay: Inhibition of human Aurora A
T4 sequence (O14965 whole entry): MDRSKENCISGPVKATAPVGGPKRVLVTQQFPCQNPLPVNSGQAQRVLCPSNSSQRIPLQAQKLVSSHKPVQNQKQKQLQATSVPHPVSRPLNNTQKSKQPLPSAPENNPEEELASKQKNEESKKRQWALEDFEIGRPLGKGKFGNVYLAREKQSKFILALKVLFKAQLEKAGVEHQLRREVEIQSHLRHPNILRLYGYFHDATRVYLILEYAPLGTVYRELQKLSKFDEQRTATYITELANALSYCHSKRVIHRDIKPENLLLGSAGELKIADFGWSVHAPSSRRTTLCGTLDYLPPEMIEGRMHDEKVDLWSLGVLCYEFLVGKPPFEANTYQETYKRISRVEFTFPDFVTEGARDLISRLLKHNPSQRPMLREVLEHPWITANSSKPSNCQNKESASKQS

[12] = target: Ribosomal protein S6 kinase alpha-1 (Homo sapiens, UniProt Q15418); assay: Inhibition of RSK1 (unknown origin)
Sequence of Ribosomal protein S6 kinase alpha-1 (Q15418 whole entry): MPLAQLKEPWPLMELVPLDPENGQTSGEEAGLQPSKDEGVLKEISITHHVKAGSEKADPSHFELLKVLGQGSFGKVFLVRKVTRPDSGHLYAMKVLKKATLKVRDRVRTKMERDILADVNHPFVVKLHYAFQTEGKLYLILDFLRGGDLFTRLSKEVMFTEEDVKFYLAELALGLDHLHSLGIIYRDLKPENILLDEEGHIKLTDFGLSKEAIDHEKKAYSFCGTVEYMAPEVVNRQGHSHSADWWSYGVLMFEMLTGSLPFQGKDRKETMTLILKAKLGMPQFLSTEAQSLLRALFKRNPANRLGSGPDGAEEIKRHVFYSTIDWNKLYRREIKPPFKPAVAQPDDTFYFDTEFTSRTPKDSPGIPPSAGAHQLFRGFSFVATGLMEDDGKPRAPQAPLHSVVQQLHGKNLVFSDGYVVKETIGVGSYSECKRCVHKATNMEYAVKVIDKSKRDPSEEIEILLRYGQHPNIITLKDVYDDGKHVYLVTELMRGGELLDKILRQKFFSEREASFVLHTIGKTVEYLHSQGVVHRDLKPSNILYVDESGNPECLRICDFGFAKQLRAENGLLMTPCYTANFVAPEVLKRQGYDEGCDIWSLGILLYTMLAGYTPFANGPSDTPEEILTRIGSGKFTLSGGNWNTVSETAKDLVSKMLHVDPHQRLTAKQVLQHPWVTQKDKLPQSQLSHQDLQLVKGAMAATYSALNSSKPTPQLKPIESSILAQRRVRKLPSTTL

[13] = target: Rho-associated protein kinase 1 (Homo sapiens, UniProt Q13464); assay: Inhibition of human ROCK1
Sequence of Rho-associated protein kinase 1 (Q13464 whole entry): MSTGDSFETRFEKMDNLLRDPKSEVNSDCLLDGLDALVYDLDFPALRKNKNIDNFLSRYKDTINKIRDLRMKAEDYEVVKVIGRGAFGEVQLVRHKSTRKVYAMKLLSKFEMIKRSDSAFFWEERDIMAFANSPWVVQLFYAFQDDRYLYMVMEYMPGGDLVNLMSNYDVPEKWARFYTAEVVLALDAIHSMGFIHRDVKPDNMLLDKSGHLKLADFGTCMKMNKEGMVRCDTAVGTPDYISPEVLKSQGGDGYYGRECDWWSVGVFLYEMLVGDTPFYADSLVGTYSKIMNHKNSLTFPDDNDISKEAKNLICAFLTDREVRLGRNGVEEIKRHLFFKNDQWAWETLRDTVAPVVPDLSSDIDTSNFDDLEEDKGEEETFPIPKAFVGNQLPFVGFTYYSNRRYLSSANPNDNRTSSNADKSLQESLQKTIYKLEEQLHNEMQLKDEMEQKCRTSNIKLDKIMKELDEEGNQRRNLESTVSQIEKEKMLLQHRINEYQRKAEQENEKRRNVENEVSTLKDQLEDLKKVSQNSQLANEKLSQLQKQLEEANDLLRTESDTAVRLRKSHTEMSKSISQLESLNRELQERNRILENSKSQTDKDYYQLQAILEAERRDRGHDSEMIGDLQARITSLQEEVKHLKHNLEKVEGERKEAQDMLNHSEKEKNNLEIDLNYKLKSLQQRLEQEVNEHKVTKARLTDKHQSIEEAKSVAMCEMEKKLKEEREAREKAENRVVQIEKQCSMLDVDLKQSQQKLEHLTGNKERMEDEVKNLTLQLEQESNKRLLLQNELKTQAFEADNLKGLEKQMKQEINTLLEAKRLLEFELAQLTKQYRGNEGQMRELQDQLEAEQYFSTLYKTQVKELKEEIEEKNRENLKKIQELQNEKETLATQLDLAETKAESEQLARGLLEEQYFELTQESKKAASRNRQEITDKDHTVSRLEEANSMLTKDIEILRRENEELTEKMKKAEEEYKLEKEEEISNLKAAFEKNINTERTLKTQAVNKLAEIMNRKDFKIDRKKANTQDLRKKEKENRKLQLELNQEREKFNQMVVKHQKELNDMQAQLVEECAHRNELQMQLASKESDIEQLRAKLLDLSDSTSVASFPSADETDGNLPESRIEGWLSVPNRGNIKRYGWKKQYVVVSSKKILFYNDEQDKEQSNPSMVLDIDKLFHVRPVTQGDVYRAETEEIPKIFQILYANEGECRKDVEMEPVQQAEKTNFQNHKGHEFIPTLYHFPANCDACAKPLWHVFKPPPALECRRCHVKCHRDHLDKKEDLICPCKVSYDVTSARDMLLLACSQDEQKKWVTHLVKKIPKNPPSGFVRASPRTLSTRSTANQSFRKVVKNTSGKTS

[14] = Volume of distribution at steady state in C57BL mouse at 2 mg/kg, iv or 10 mg/kg, po administered as single dose; format: ADME, organism-based; conditions: in vivo, read-out: Vdss
In short: (§1)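 C57BL mice given a single dose, 2 mg/kg i.v. or 10 mg/kg p.o., both formulated in 20% HPbCD. Plasma concentration–time profiles gave clearance, Vdss, terminal half-lives, Cmax, tmax, oral AUC and bioavailability.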

[15] = Cmax in C57BL mouse at 2 mg/kg, iv or 10 mg/kg, po administered as single dose; format: ADME, organism-based; design: dose 10 mg/kg; conditions: in vivo; in short: as §1
[16] = Plasma clearance in C57BL mouse at 2 mg/kg, iv or 10 mg/kg, po administered as single dose; format: ADME, organism-based; in short: as §1
[17] = Half life in C57BL mouse at 2 mg/kg, iv administered as single dose; format: ADME, organism-based; conditions: in vivo; in short: as §1
[18] = Oral bioavailability in C57BL mouse at 10 mg/kg administered as single dose; format: ADME, organism-based; conditions: in vivo; in short: as §1
[19] = Tmax in C57BL mouse at 2 mg/kg, iv or 10 mg/kg, po administered as single dose; format: ADME, organism-based; conditions: in vivo; in short: as §1
[20] = Half life in C57BL mouse at 10 mg/kg, po administered as single dose; format: ADME, organism-based; conditions: in vivo; in short: as §1

T1 sequence (P34947 whole entry): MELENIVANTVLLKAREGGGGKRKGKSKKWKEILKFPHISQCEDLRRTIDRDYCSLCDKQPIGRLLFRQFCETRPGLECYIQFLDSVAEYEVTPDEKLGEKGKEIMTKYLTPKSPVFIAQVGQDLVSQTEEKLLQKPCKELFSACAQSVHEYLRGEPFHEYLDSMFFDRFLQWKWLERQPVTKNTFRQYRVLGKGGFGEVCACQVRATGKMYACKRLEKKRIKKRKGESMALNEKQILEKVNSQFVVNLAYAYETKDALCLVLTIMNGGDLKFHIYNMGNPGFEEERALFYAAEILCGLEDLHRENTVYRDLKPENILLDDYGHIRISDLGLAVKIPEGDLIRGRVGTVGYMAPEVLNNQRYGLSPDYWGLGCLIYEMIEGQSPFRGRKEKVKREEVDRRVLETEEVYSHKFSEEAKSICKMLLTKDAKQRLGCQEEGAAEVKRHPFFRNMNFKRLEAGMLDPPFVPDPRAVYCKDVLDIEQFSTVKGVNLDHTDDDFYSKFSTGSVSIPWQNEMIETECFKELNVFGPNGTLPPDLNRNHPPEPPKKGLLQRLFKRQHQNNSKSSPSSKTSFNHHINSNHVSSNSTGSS

O=c1c2cc(-c3cn[nH]c3)ccc2ncn1Cc1ccccc1
Kd [1]: 34.3 µM
Kd (Rhodopsin kinase GRK1 [2]): 14.5 µM

O=c1c2cc(-c3ccncc3)ccc2ncn1Cc1ccccc1
Kd [1]: > 83.3 µM
Kd (Rhodopsin kinase GRK1 [2]): > 83.3 µM

COc1cccc(Cn2cnc3ccc(-c4cn[nH]c4)cc3c2=O)c1
IC50 [3]: 3.27 µM
IC50 [4]: 1.45 µM
IC50 [5]: 0.855 µM
Papp A→B [6]: 20.6 ×10⁻⁶ cm/s
IC50 (Rhodopsin kinase GRK7): 9.14 µM
IC50 [7]: 9.07 µM
IC50 [8]: > 10 µM
IC50 [9]: 3.85 µM
IC50 [10]: 4.5 µM
IC50 (Rhodopsin kinase GRK1 [11]): > 10 µM
IC50 (Aurora kinase A): 0.011 µM
IC50 [12]: 0.483 µM
IC50 [13]: 0.246 µM

COc1cccc(Cn2ncc3ccc(-c4cn[nH]c4)cc3c2=O)c1
IC50 [3]: > 10 µM
Vd [14]: 2.01 L/kg
IC50 [4]: > 10 µM
IC50 [5]: 4.88 µM
Papp A→B [6]: 53.2 ×10⁻⁶ cm/s
IC50 (Rhodopsin kinase GRK7): > 10 µM
IC50 [7]: > 10 µM
IC50 [8]: > 10 µM
IC50 [9]: > 10 µM
Cmax [15]: 4.96 µM
IC50 [10]: > 10 µM
clearance [16]: 29.1 mL/min/kg
IC50 (Rhodopsin kinase GRK1 [11]): > 10 µM
half-life [17]: 1.01 h
bioavailability [18]: 65.3%
Tmax [19]: 0.83 h
IC50 (Aurora kinase A): 0.137 µM
IC50 [12]: 3.15 µM
IC50 [13]: 1.27 µM
half-life [20]: 2.41 h

O=C(NCc1c(F)cccc1F)c1cccc(Cn2cnc3ccc(-c4cn[nH]c4)cc3c2=O)c1
Papp A→B [6]: 0.85 ×10⁻⁶ cm/s

COc1cc(Cn2cnc3ccc(-c4cn[nH]c4)cc3c2=O)ccc1F
Papp A→B [6]: 10.1 ×10⁻⁶ cm/s

O=c1c2cc(-c3cn[nH]c3)ccc2ncn1Cc1cccc(Oc2ccc(F)cc2)c1
Papp A→B [6]: 7.73 ×10⁻⁶ cm/s

O=C(NCc1ccc(F)cc1)c1cccc(Cn2cnc3ccc(-c4cn[nH]c4)cc3c2=O)c1
Papp A→B [6]: 0.57 ×10⁻⁶ cm/s

O=c1c2cc(-c3cncnc3)ccc2ncn1Cc1ccccc1
Kd [1]: > 83.3 µM
Kd (Rhodopsin kinase GRK1 [2]): > 83.3 µM

O=c1c2cc(-c3cn[nH]c3)ccc2ncn1Cc1cccc(OC(F)F)c1
Papp A→B [6]: 24.2 ×10⁻⁶ cm/s

COc1cccc([C@@H](C)n2cnc3ccc(-c4cn[nH]c4)cc3c2=O)c1
Papp A→B [6]: 37.8 ×10⁻⁶ cm/s

COc1ccc(Cn2cnc3ccc(-c4cn[nH]c4)cc3c2=O)cc1F
Papp A→B [6]: 12.3 ×10⁻⁶ cm/s

O=C(Nc1ccc(F)cc1)c1cccc(Cn2cnc3ccc(-c4cn[nH]c4)cc3c2=O)c1
Papp A→B [6]: 0.44 ×10⁻⁶ cm/s

O=c1c2ccc(-c3cn[nH]c3)cc2ncn1Cc1ccccc1
Kd [1]: > 83.3 µM
Kd (Rhodopsin kinase GRK1 [2]): 47.6 µM

O=C(NCc1c(F)cccc1F)c1ccc(Cn2cnc3ccc(-c4cn[nH]c4)cc3c2=O)cc1
Papp A→B [6]: 0.66 ×10⁻⁶ cm/s

O=c1c2cc(-c3ccn[nH]3)ccc2ncn1Cc1ccccc1
Kd [1]: > 83.3 µM
Kd (Rhodopsin kinase GRK1 [2]): > 83.3 µM

CNCCC(c1cccc(OC)c1)n1cnc2ccc(-c3cn[nH]c3)cc2c1=O (racemic)
Papp A→B [6]: < 0.34 ×10⁻⁶ cm/s
